The source made the active and inactive calls. The rule behind the calls is not given here.
What was measured:
A549 [1] = assay: Cell cycle arrest in human A549 cells assessed as accumulation at G2 phase at 300 nM after 24 hrs by propidium iodide staining-based flow cytometry (reference value: 18%); type: functional
[2] = molecular target: DNA topoisomerase 2-alpha (Homo sapiens) (UniProt P11388); assay: Inhibition of DNA topoisomerase-2 (unknown origin) assessed as inhibition of supercoiled pBR322 relaxation at 100 uM after 15 mins by gel electrophoresis
Method in brief: (§1)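 Supercoiled pBR322 relaxation with compounds at 100 µM. Topo I: 12.5 µg/mL DNA, 0.01 unit/µL enzyme, no ATP. Topo IIα: 6.67 µg/mL DNA, 0.0467 units/µL enzyme, 1 mM ATP. 37°C for 15 min, SDS stop, 1% agarose/TAE gel at 4 V/cm for 1 h, ethidium bromide stain.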

A549 [3] = assay: Cell cycle arrest in human A549 cells assessed as accumulation at G2/M phase at 10 to 300 nM after 24 hrs by propidium iodide staining-based flow cytometry; type: functional
A549 [4] = assay: Cytotoxicity against human A549 cells after 72 hrs by SRB assay; type: functional, cell-based; settings: A549, 72 h
Method in brief: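 A549 cells grown in F12 with 10% heat-inactivated FBS (37°C, 5% CO2), seeded overnight, then exposed 72 h. Fixed in cold 10% TCA for 1 h at 4°C, stained with 4 mg/mL SRB in 1% acetic acid for 15 min, solubilized in 10 mM Tris-HCl, read at A560. Inhibition = [1 − A560treated/A560control]×100%; IC50 by Logit method, at least three independent tests.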

A549 [5] = assay: Induction of apoptosis in human A549 cells assessed as early apoptotic cells at 30 nM after 48 hrs by Annexin V/propidium iodide staining-based flow cytometry (reference value: 5.75%); type: functional
Method in brief: (§2)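 After 48 h exposure, A549 cells resuspended in cold binding buffer with Annexin-V-FITC and PI, kept 10 min at room temperature in the dark, then analyzed on a FACSCalibur. Annexin-V+/PI− cells counted as early apoptotic.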

[6] = molecular target: DNA topoisomerase 2-alpha (Homo sapiens) (UniProt P11388); assay: Inhibition of DNA topoisomerase-2 (unknown origin) assessed as inhibition of kDNA decatenation at 100 uM after 15 mins by agarose gel electrophoresis
[7] = molecular target: T1, DNA topoisomerase 1 (Homo sapiens) (UniProt P11387); assay: Inhibition of DNA topoisomerase-1 (unknown origin) assessed as inhibition of supercoiled pBR322 relaxation up to 100 uM after 15 mins by gel electrophoresis; method in brief: as §1
T1 sequence (whole entry): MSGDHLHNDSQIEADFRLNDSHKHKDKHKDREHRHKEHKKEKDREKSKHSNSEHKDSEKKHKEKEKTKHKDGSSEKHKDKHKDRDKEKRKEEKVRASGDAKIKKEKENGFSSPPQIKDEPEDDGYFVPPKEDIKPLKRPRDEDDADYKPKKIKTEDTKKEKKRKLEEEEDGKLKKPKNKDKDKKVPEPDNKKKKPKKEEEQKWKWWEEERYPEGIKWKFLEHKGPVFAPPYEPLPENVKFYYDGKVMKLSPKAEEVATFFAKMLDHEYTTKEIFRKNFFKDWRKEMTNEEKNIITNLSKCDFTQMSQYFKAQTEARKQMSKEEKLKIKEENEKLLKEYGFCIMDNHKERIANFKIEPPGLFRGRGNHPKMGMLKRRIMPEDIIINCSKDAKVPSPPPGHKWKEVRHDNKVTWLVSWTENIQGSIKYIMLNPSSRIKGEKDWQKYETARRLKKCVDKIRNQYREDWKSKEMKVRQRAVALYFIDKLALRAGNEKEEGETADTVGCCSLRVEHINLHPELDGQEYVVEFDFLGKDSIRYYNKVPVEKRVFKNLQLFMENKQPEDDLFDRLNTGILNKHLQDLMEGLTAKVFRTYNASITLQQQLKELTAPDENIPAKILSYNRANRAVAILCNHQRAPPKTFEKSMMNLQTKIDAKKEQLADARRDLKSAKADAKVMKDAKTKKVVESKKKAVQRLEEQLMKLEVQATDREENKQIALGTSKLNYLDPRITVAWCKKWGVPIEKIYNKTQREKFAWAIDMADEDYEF

A549 [8] = assay: Induction of apoptosis in human A549 cells assessed as early apoptotic cells at 10 nM after 48 hrs by Annexin V/propidium iodide staining-based flow cytometry (reference value: 5.75%); type: functional; method in brief: as §2

DNA topoisomerase 2-alpha (Homo sapiens), sequence (P11388 whole entry): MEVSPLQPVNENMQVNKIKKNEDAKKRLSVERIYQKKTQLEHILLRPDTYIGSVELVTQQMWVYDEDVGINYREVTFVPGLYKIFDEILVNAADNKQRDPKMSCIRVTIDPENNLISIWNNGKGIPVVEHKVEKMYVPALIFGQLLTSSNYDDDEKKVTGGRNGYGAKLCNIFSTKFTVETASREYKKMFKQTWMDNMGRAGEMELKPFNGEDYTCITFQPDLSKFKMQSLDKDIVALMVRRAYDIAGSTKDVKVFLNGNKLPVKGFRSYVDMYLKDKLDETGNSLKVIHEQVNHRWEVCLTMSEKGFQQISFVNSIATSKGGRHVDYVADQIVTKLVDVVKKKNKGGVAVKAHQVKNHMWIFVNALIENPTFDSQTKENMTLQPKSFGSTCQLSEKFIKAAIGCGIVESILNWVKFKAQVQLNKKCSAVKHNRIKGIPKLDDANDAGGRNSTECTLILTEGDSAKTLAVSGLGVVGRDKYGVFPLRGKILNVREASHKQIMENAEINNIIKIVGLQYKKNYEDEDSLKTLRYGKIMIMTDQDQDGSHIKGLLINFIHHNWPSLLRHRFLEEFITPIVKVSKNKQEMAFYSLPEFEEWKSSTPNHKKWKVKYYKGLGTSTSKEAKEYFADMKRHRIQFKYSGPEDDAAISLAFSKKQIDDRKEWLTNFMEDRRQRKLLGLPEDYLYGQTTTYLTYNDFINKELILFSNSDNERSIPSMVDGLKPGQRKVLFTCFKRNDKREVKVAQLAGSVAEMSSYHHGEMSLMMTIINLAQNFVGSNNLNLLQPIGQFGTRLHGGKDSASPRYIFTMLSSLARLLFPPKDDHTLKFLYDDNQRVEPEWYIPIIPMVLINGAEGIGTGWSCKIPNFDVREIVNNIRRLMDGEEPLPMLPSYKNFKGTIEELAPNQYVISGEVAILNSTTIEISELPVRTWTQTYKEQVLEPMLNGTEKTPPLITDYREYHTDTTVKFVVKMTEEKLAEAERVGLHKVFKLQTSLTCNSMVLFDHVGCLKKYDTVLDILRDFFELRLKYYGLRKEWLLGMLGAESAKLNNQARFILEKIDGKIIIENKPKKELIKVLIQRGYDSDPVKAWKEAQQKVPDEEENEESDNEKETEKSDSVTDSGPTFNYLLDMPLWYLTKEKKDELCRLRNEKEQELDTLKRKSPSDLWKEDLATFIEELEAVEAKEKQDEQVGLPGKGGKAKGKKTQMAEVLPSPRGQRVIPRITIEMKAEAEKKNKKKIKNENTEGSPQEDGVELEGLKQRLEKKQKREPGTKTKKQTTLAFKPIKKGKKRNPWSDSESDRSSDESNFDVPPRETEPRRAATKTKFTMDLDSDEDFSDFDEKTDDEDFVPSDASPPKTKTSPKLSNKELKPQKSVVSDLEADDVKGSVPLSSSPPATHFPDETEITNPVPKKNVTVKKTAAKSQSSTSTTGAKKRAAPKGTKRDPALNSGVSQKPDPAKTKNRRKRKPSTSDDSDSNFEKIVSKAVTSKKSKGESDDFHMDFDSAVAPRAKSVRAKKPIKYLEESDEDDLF

`C=C(C)[C@]1(OC(=O)/C=C\C=C\CCCCCCCCC)C[C@@H](C)[C@@]2(O)[C@H]([C@H]1O)[C@@H]1O[C@]1(CO)[C@@H](O)[C@]1(O)C(=O)C(C)=C[C@H]12` was tested, and the Activity (A549 [1]) was greater than 50%, the inhibition [2] was “Active” and the Activity (A549 [3]) was “Active”. The IC50 (A549 [4]) was 2.7 nM, the Activity (A549 [5]) was 19.94% and the inhibition [6] was “Active”. For the same compound, the inhibition [7] was “inactive” and the Activity (A549 [8]) was 17.57%.
With `C=C(C)[C@@]1(O)[C@H](OC(=O)/C=C/C=C/CCCCCCCC)[C@@H]2[C@@H]3O[C@]3(CO)[C@@H](O)[C@]3(O)C(=O)C(C)=C[C@H]3[C@@]2(O)[C@H](C)[C@H]1OC(C)=O` the inhibition [2] was “Active”, the IC50 (A549 [4]) was 24 nM and the inhibition [6] was “Active”. For the same compound, the inhibition [7] was “inactive”.
`C[C@H]1CC=C2[C@H]1C[C@]1(O)C(=O)C[C@@]2(C)C1(C)CO` (stereo not given in full) showed an IC50 (A549 [4]) of 1950 nM.
In the case of `COc1cc([C@@H]2c3cc4c(cc3[C@@H](O[C@@H]3O[C@@H]5CO[C@@H](C)O[C@H]5[C@H](O)[C@H]3O)[C@H]3COC(=O)[C@H]23)OCO4)cc(OC)c1O`, the inhibition [2] is reported as “Active”.
`C=C(C)[C@]12C[C@@H](C)[C@@]34O[C@](CCCCCCCCC)(O[C@@H]1[C@@H]3[C@@H]1O[C@]1(CO)[C@@H](O)[C@]1(O)C(=O)C(C)=C[C@H]14)O2` [SIMPLEXIN] was tested, and the IC50 (A549 [4]) was 0.3 nM.
With `C=C(C)[C@]12C[C@@H](C)[C@@]34O[C@](/C=C/C=C/CCCCCCCCC)(O[C@@H]1[C@@H]3[C@@H]1O[C@]1(CO)[C@@H](O)[C@]1(O)C(=O)C(C)=C[C@H]14)O2` the inhibition [2] was “Active”, the IC50 (A549 [4]) was 0.7 nM and the inhibition [6] was “Active”. The inhibition [7] was “inactive”.
In the case of `COc1cc(C[C@H]2COC(=O)[C@@H]2Cc2ccc3c(c2)OCO3)ccc1O`, the IC50 (A549 [4]) is reported as 273 nM.
For `C=C(C)[C@@]12O[C@@]3(/C=C/C=C/CCCCCCCCC)O[C@@H]1[C@@H]1[C@@H]4O[C@]4(CO)[C@@H](O)[C@]4(O)C(=O)C(C)=C[C@H]4[C@@]1(O3)[C@H](C)[C@H]2OC(C)=O`, the IC50 (A549 [4]) was 0.4 nM.
For `COc1cc([C@H]2OC[C@@H]3Cc4cc(OC)c(O)cc4C[C@@H]32)ccc1O`, the inhibition [2] was “Active”, the IC50 (A549 [4]) was 1530 nM and the inhibition [6] was “Active”. For the same compound, the inhibition [7] was “inactive”.

Reference: ChEMBL document CHEMBL3351279, “Topoisomerase II inhibitors from the roots of Stellera chamaejasme L” (Bioorg Med Chem, 2014)
